Screening results: PubChem BioAssay, several laboratories
SENP1 FRET inh: inhibitors of human SENP1 SUMO protease catalytic domain; 360,000 tested, 0.21% active; Q9P0U3; recombinant SENP1 catalytic domain, CyPet-SUMO1-YPet FRET cleavage; inhibition, % at 10 µM;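 active means inhibition at least 30% at 10 µM, raw YFP signal under a set limit, fluorescence ratio 0.5 to 1.5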
Target sequence (Q9P0U3 419-644 limits assumed): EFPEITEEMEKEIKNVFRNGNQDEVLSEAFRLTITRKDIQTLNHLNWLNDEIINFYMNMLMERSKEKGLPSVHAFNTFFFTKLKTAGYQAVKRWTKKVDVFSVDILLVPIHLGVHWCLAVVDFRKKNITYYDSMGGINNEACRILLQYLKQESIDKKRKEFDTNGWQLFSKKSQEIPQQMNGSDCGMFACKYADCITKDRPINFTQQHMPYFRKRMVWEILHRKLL
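Test system: recombinant human SENP1 catalytic domain, His6-tagged / Medium: pH 8 Tris buffer with EDTA, NaCl, BME, BSA, NP40, catalase / Also added: SUMO1 FRET substrate flanked by Cypet and Ypet, 25 nM / Times: 50 min reaction at room temperature / Signal: FRET, CFP and YFP emission / Control set: no-enzyme low control and enzyme-plus-DMSO high control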
FAS-TE inh: blocks the thioesterase domain of human fatty acid synthase; P49327; recombinant FAS-TE, OMFH fluorogenic substrate, fluorescence endpoint; inhibition, % at 15 µM; 360,000 tested, 0.67% active;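 active means compounds whose normalised, plate-corrected inhibition of enzyme fluorescence in the single-dose primary screen is 50% or more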
iPSC survival up: hiPSC single-cell survival enhancement; survival enhancement, % at 20 µM; 360,000 tested, 0.044% active; ATPlite luminescence; 100% = ROCK inhibitor wells, 0% = DMSO; AID 602274; in the data active means survival enhancement above about 18%;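 further: cells exposed to compounds for 16 hours before the ATP read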
ABCB6 inh 2: inhibitors of human ABC transporter ABCB6. Q9NP58. 360,000 tested, 0.19% active. AID 602162. fluorescence ratio to DMSO, % at 10 µM. K562-ABCB6 porphyrin accumulation, flow cytometry, 1 h; stronger effect = lower value;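 active means fluorescence ratio to DMSO below 75%, the collection mean minus 3 SD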;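 further: signal is porphyrin accumulated inside mitochondria; lower ratio means ABCB6 inhibition with less porphyrin fluorescence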
A number is an active result; . = inactive; / = no result given. Compounds with a hit are over-represented: about 1.1% of the library has one in this group of screens.

SMILES	SENP1 FRET inh	FAS-TE inh	iPSC survival up	ABCB6 inh 2
CCS(=O)(=O)c1ncc(Cl)c(C(=O)Nc2ccc(S(=O)(=O)N3CCCC(C)C3)cc2)n1 (stereo not drawn)	.	.	20	29
O=C(O)C1CSC(c2ccncc2)N1 (stereo not drawn)	65	.	.	.
Fc1ccc(N2CCN(C3=Nc4cccc5cccc3c45)CC2)cc1	90	.	.	.
COc1ccc2c(c1)[C@H]1[C@H](CO2)[C@H](c2ccccc2)[C@]2(C)C(=O)Nc3ccccc3C(=O)N12	.	.	.	.
CCCc1ccc(C(=O)N2CCN(c3ccccc3OCC)CC2)cc1	.	.	23	.
COc1c(OC(C)=O)ccc(/C=C/c2ccc3ccccc3n2)c1[N+](=O)[O-]	.	59	.	.
CC(=O)c1ccccc1NC(=O)COC(=O)CCCN1C(=O)c2cccc3cccc(c23)C1=O	.	.	32	.
Cc1cc(NC(=O)C2CC(=O)OC2c2ccccc2)no1 (stereo not drawn)	.	.	.	74
COc1ccc(C2=CC(=O)C[C@H](c3ccc(OC)c(OC)c3)C2)cn1	.	.	46	.
CC(C)(C)S(=O)N1Cc2cc(C(=O)N3CCc4ccccc4C3)nc(-c3cccc(-c4ccncc4)c3)c2[C@H]1CCO (stereo partly drawn)	.	.	.	.
O=C(CC1C[C@H](C(=O)N2CCCCC2)[C@@]2(CCc3ccccc3)c3[nH]c4ccccc4c3CCN2C1=O)NCCc1ccccn1 (stereo partly drawn)	.	.	.	.
Nc1cc([N+](=O)[O-])cc2oc(-c3ccccc3)cc12	34	.	.	.
COc1ccc(N(C(=O)CCl)C(C(=O)NCCc2ccccc2)c2cccs2)cc1 (stereo not drawn)	.	63	.	.
C#CC(=O)N(c1ccc(OC)c(OC)c1)C(C(=O)NC1CCCC1)c1cccs1 (stereo not drawn)	.	.	.	55
CC(=O)c1ccc(S(=O)(=O)N2CCN(CC(=O)Nc3ccnn3C3CCCC3)CC2)cc1	.	.	.	.
CCOC(=O)C1(C)C(=O)CC2c3nc4ccccc4cc3CN2C1=O (stereo not drawn)	.	.	.	.
O=C(c1nnc(Cc2ccc(Cl)cc2)o1)N1CCOCC1	.	.	.	.
O=C(C1=NN(c2ccccc2)C2C(=O)N(c3cccc(Cl)c3)C(=O)C12)c1ccccc1 (stereo not drawn)	.	64	.	.
CC(=O)N/C(=N\c1nc(C)cc(C)n1)Nc1ccccc1Cl	.	.	.	.
Cn1nc(-c2ccccc2)c(C(O)c2ccccc2C(F)(F)F)c1Cl (stereo not drawn)	.	.	22	.
N#Cc1ccccc1OCC(=O)NNC(=O)CCNC(=O)c1ccccc1	.	.	.	.
COc1ccc(NC(=S)NNc2ccc([N+](=O)[O-])cc2S(=O)(=O)Nc2ccc(C)cc2C)cc1	42	.	.	.
Cc1ccc(C(C)C)c(OCc2nn(CC(=O)c3ccc(OC(F)F)cc3)c3[n+]2CCCCC3)c1	67	.	.	.
Cc1ccc(S(=O)(=O)/C(C#N)=C/c2c(N3CC(C)OC(C)C3)nc3c(C)cccn3c2=O)cc1 (stereo not drawn)	.	56	.	.
CCCNC(=O)C1(C)CCCN(Cc2ccc3c(c2)OCO3)C1 (stereo not drawn)	.	.	.	.
SMILES	SENP1 FRET inh	FAS-TE inh	iPSC survival up	ABCB6 inh 2
CCc1ccc([C@@H]2CC=C(C(=O)O)[C@H](c3ccc(C(C)(C)C)cc3)N2S(=O)(=O)c2ccc(C)cc2)cc1	.	54	.	.
Cc1ccc(NC2C(=O)NC(=O)NC2=O)cc1	.	.	.	.
CNc1nc2cc([N+](=O)[O-])c([N+](=O)[O-])cc2nc1NC	43	.	.	.
COc1ccc(C2=NN(C(=O)c3cccc([N+](=O)[O-])c3)C(c3cccc([N+](=O)[O-])c3)C2)cc1 (stereo not drawn)	.	50	.	.
O=C(CCCN1C(=O)c2cccc3cccc(c23)C1=O)N1CCN(c2ccc(F)cc2)CC1	.	.	.	.
COc1ccccc1Cc1c(-c2cccc(Br)c2)nc2ccc(Br)cn12	.	.	.	.
O=C(N/N=C/c1cccnc1)c1cccc(Cl)c1	.	.	.	.
Cc1cc(N=Nc2ccccc2C(=O)O)c(C)c(C)c1O	33	.	.	.
O=C(COC(=O)c1nc(Cl)ccc1Cl)c1ccc(Cl)s1	.	.	.	.
COC(=O)[C@]12CCCCC=C1N(CCc1ccc(OC)c(OC)c1)C(=O)[C@H](CC(=O)NCc1ccc(C)o1)C2	.	/	/	/
COc1ccc(CNC(=O)C(c2ccncc2)N(C(=O)Cc2cccs2)c2ccccc2)cc1 (stereo not drawn)	.	.	.	.
CC1(C(=O)NCC2CC2)CCN1C(=O)C1(c2ccccc2)CC1 (stereo not drawn)	.	.	.	.
COc1ccc(C=C2SC(=S)NC2=O)cc1	.	.	.	.
Cc1ccc(NS(=O)(=O)c2cc([N+](=O)[O-])ccc2NNC(=S)Nc2cc(C)ccc2C)c(C)c1	62	.	.	.
Cc1ccc(NS(=O)(=O)c2cc([N+](=O)[O-])ccc2NNC(=S)Nc2cccc(Cl)c2)c(C)c1	54	52	.	.
CC(CCC(C)C(C)(C)C)[C@@H]1CC[C@H]2C3C[C@H](OS(O)(=S)=S)[C@H]4C[C@H](OS(O)(=S)=S)[C@@H](OS(O)(=S)=S)C[C@]4(C)[C@H]3CC[C@]12C (stereo partly drawn) (tested in a mixture with another compound)	.	81	.	.
O=C(NCCS(=O)(=O)c1ccc(Br)cc1)c1c(F)cccc1F	.	.	.	.
Cc1cccc(N(CC(=O)N/N=C/c2cc([N+](=O)[O-])ccc2Cl)S(C)(=O)=O)c1C	.	51	.	.
CCN1/C(=C/c2ccc3cc(C)ccc3[n+]2CC)Sc2ccc3sccc3c21	58	.	.	.
Nc1c(N2CCCC2)cc(Cl)c2nonc12	61	.	.	.
Cn1cnnc1SCC(=O)c1ccc2c(c1)OCO2	.	.	22	.
Cc1ccc(NC(=O)CC2SC(=O)N(c3ccccc3)C2=O)cc1 (stereo not drawn)	.	.	.	.
CCCCS(=O)(=O)/C=C\C=C/S(=O)(=O)CCCC	.	.	.	69
CCc1ccc(N2CC(C(=O)OCC(=O)N(CC)c3c(N)n(Cc4ccccc4)c(=O)[nH]c3=O)CC2=O)cc1 (stereo not drawn)	.	.	.	.
N#Cc1ccc(C23CC4(C2)[C@H](CN(P(=O)(c2ccccc2)c2ccccc2)[C@@H]4c2ccccc2)C3c2ccc(Cl)nc2)cc1 (stereo partly drawn)	.	72	.	.
O=C(O)c1cc(N2N=C(C(F)(F)F)/C(=C/C=C/c3ccco3)C2=O)ccc1Cl	33	.	.	.
O=C(c1cc2cc(F)ccc2[nH]1)N1CCCC(Nc2ccc(F)cc2)C1 (stereo not drawn)	.	.	.	.
